Source: ChEMBL document CHEMBL1131440, “Synthesis and potent antifolate activity and cytotoxicity of B-ring deaza analogues of the nonpolyglutamatable dihydrofolate reductase inhibitor Nalpha-(4-amino-4-deoxypteroyl)-Ndelta-hemiphthaloyl- L-ornithine (PT523)” (J Med Chem, 1998)

Assays:
[1] = Compound was tested for in vitro antitumor activity, using SCC25 human head and neck squamous carcinoma cells; assay type: functional; settings: SCC-25
Summary of the method: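 Clonogenic assay: SCC25 cells exposed to graded drug concentrations for 72 h at 37 °C, 5% CO2, in DMEM with 10% FBS and hydrocortisone ([…]). Then replated as single cells at drug-dependent densities and grown in drug-free medium 10-14 days. Colonies stained with crystal violet; only colonies of ≥50 cells scored. IC50 is mean ± SD of ≥3 assays on different days.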

Dihydrofolate reductase = target: T1, Dihydrofolate reductase (Homo sapiens, UniProt P00374); assay: Compound was evaluated for the inhibition of Dihydrofolate reductase at concentration ranged from 0.15-0.50 uM
T1 sequence (P00374 whole entry): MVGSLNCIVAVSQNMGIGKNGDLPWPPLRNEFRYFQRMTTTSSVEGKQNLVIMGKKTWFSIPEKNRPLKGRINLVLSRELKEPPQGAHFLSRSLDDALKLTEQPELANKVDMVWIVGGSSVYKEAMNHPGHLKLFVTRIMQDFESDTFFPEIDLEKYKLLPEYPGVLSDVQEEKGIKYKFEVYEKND

U-251 = assay: Compound was evaluated for in vitro activity against U251 CNS cell lines (Human tumor cells ); assay type: functional, cell-based
Summary of the method: (§1)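 NCI Developmental Therapeutics Program human tumor cell panel; drug exposure in 96-well plates for the last 48 h of a 72-h incubation, then cells stained for total protein with sulforhodamine B per the standard NCI protocol. Data supplied by NCI.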

SF-268 = assay: Compound was evaluated for in vitro activity against SF-268 CNS cell lines (Human tumor cells ); assay type: functional, cell-based; summary of the method: as §1
RXF 393 = assay: Compound was evaluated for in vitro activity against RXF-393 kidney cell lines (Human tumor cells ); assay type: functional, cell-based; summary of the method: as §1
HCC 2998 = assay: Compound was evaluated for in vitro activity against HCC2998 Colon cell lines (Human tumor cells ); assay type: functional, cell-based; summary of the method: as §1
SK-MEL-2 = assay: Compound was evaluated for in vitro activity against SK-MEL-2 Melanoma cell lines (Human tumor cells ); assay type: functional, cell-based; summary of the method: as §1
786-0 = assay: Compound was evaluated for in vitro activity against 786-0 kidney cell lines (Human tumor cells ); assay type: functional, cell-based; summary of the method: as §1
OVCAR-3 = assay: Compound was evaluated for in vitro activity against OVCAR-3 Ovary cell lines (Human tumor cells ); assay type: functional, cell-based
Summary of the method: (§2)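 Total protein then stained with sulforhodamine B following the standard NCI protocol. Data supplied by the NCI Developmental Therapeutics Program.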

MDA-MB-435 = assay: Compound was evaluated for in vitro activity against MDA-MB-435 breast cancer cell lines (Human tumor cells ); assay type: functional, cell-based; summary of the method: as §1
OVCAR-5 = assay: Compound was evaluated for in vitro activity against OVCAR-5 Ovary cell lines (Human tumor cells ); assay type: functional, cell-based; summary of the method: as §1
BT-549 = assay: Compound was evaluated for in vitro activity against BT-549 breast cancer cell lines (Human tumor cells ); assay type: functional, cell-based; summary of the method: as §1
A549 = assay: Compound was evaluated for in vitro activity against A549/ATCC lung cancer cell lines (Human tumor cells )
RPMI-8226 = assay: Compound was evaluated for in vitro activity against RPMI-8226 leukemia cell lines (Human tumor cells ); assay type: functional, cell-based; summary of the method: as §1
UACC-257 = assay: Compound was evaluated for in vitro activity against UACC-257 Melanoma cell lines (Human tumor cells ); assay type: functional, cell-based; summary of the method: as §1
UACC-62 = assay: Compound was evaluated for in vitro activity against UACC-62 Melanoma cell lines (Human tumor cells ); assay type: functional, cell-based; summary of the method: as §1
TK-10 = assay: Compound was evaluated for in vitro activity against TK-10 kidney cell lines (Human tumor cells ); assay type: functional, cell-based; summary of the method: as §1
SK-MEL-5 = assay: Compound was evaluated for in vitro activity against SK-MEL-5 Melanoma cell lines (Human tumor cells ); assay type: functional, cell-based; summary of the method: as §1
CCRF-CEM = assay: Compound was evaluated for in vitro activity against CCRF-CEM leukemia cell lines (Human tumor cells ); assay type: functional, cell-based; summary of the method: as §1
NCI-H23 = assay: Compound was evaluated for in vitro activity against NCI-H23 lung cancer cell lines (Human tumor cells ); assay type: functional, cell-based; summary of the method: as §1
KM12 = assay: Compound was evaluated for in vitro activity against KM-12 Colon cell lines (Human tumor cells ); assay type: functional, cell-based; summary of the method: as §1
ACHN = assay: Compound was evaluated for in vitro activity against ACHN kidney cell lines (Human tumor cells ); assay type: functional, cell-based; summary of the method: as §1
HL-60 = assay: Compound was evaluated for in vitro activity against HL-60(TB) leukemia cell lines (Human tumor cells ); assay type: functional, cell-based; summary of the method: as §1
NCI-H460 = assay: Compound was evaluated for in vitro activity against NCI-H460 lung cancer cell lines (Human tumor cells ); assay type: functional, cell-based; summary of the method: as §1
Hs-578T = assay: Compound was evaluated for in vitro activity against Hs 578.T breast cancer cell lines (Human tumor cells ); assay type: functional, cell-based; summary of the method: as §1
LOX IMVI = assay: Compound was evaluated for in vitro activity against LOXIMV1 Melanoma cell lines (Human tumor cells ); assay type: functional, cell-based; summary of the method: as §2
M14 = assay: Compound was evaluated for in vitro activity against M14 Melanoma cell lines (Human tumor cells ); assay type: functional, cell-based; summary of the method: as §1
NCI-H522 = assay: Compound was evaluated for in vitro activity against NCI-H522 lung cancer cell lines (Human tumor cells ); assay type: functional, cell-based; summary of the method: as §1
T47D = assay: Compound was evaluated for in vitro activity against T-47D breast cancer cell lines (Human tumor cells ); assay type: functional, cell-based; summary of the method: as §1
OVCAR-8 = assay: Compound was evaluated for in vitro activity against OVCAR-8 Ovary cell lines (Human tumor cells ); assay type: functional, cell-based; summary of the method: as §1
SF-539 = assay: Compound was evaluated for in vitro activity against SF-539 CNS cell lines (Human tumor cells ); assay type: functional, cell-based; summary of the method: as §2
HCT-116 = assay: Compound was evaluated for in vitro activity against HCT116 Colon cell lines (Human tumor cells ); assay type: functional, cell-based; summary of the method: as §1
NCI-H226 = assay: Compound was evaluated for in vitro activity against NCI-H226 lung cancer cell lines (Human tumor cells ); assay type: functional, cell-based; summary of the method: as §1
HOP-92 = assay: Compound was evaluated for in vitro activity against HOP-92 lung cancer cell lines (Human tumor cells ); assay type: functional, cell-based; summary of the method: as §1
PC-3 = assay: Compound was evaluated for in vitro activity against PC-3 prostate cell lines (Human tumor cells ); assay type: functional, cell-based; summary of the method: as §1
SNB- = assay: Compound was evaluated for in vitro activity against […] CNS cell lines (Human tumor cells ); assay type: functional, cell-based; summary of the method: as §1
IGROV-1 = assay: Compound was evaluated for in vitro activity against IGROV1 Ovary cell lines (Human tumor cells ); assay type: functional, cell-based; summary of the method: as §1
MOLT-4 = assay: Compound was evaluated for in vitro activity against MOLT-4 leukemia cell lines (Human tumor cells ); assay type: functional, cell-based; summary of the method: as §1
A498 = assay: Compound was evaluated for in vitro activity against A498 kidney cell lines (Human tumor cells ); assay type: functional, cell-based; summary of the method: as §1
SR = assay: Compound was evaluated for in vitro activity against SR leukemia cell lines (Human tumor cells ); assay type: functional, cell-based; summary of the method: as §1
K562 = assay: Compound was evaluated for in vitro activity against K562 leukemia cell lines (Human tumor cells ); assay type: functional, cell-based; summary of the method: as §1
HCT-15 = assay: Compound was evaluated for in vitro activity against HCT-15 Colon cell lines (Human tumor cells ); assay type: functional, cell-based; summary of the method: as §1
SF-295 = assay: Compound was evaluated for in vitro activity against SF-295 CNS cell lines (Human tumor cells ); assay type: functional, cell-based; summary of the method: as §1
OVCAR-4 = assay: Compound was evaluated for in vitro activity against OVCAR-4 Ovary cell lines (Human tumor cells ); assay type: functional, cell-based; summary of the method: as §1

Question: Which results are given for `Cc1c(CNc2ccc(C(=O)NC(CCCNC(=O)c3ccccc3C(=O)O)C(=O)O)cc2)ccc2nc(N)nc(N)c12` (stereo not given)?
Answer: IC50 [1]: 0.44 nM; Ki (Dihydrofolate reductase): 0.0001 nM

Question: With `Nc1nc(N)c2nc(CNc3ccc(C(=O)NC(CCCNC(=O)c4ccccc4C(=O)O)C(=O)O)cc3)ccc2n1` (stereo not given) as the compound, how does the IC50 [1] read?
Answer: 1.2 nM

Question: What about the Ki (Dihydrofolate reductase) of the same compound?
Answer: 0.00019 nM

Question: Which IC50 (U-251) does the source give for `Nc1nc(N)c2nc(CNc3ccc(C(=O)NC(CCCNC(=O)c4ccccc4C(=O)O)C(=O)O)cc3)cnc2n1` (stereo not given) here?
Answer: 5.2 nM

Question: What about the IC50 (SF-268) of the same compound?
Answer: 0.73 nM

Question: And the IC50 (RXF 393)?
Answer: 8.6 nM

Question: What about the IC50 (HCC 2998) of the same compound?
Answer: 1.3 nM

Question: What about the IC50 (SK-MEL-2) of the same compound?
Answer: > 100 nM

Question: And the IC50 (786-0)?
Answer: 0.5 nM

Question: And the IC50 (OVCAR-3)?
Answer: 46 nM

Question: And the IC50 (MDA-MB-435)?
Answer: 3.1 nM

Question: What about the IC50 (OVCAR-5) of the same compound?
Answer: 1 nM

Question: What about the IC50 (BT-549) of the same compound?
Answer: > 1000 nM

Question: And the IC50 (A549)?
Answer: 0.57 nM

Question: What about the IC50 (RPMI-8226) of the same compound?
Answer: > 100 nM

Question: What about the IC50 (UACC-257) of the same compound?
Answer: 25 nM

Question: What about the IC50 (UACC-62) of the same compound?
Answer: 0.56 nM

Question: What about the IC50 (TK-10) of the same compound?
Answer: 9.6 nM

Question: And the IC50 (SK-MEL-5)?
Answer: 4.7 nM

Question: What about the IC50 (CCRF-CEM) of the same compound?
Answer: 1.5 nM

Question: What about the IC50 (NCI-H23) of the same compound?
Answer: 2.6 nM

Question: What about the IC50 (KM12) of the same compound?
Answer: 2.2 nM

Question: What about the IC50 (ACHN) of the same compound?
Answer: 0.81 nM

Question: What about the IC50 (HL-60) of the same compound?
Answer: 0.41 nM

Question: What about the IC50 (NCI-H460) of the same compound?
Answer: 0.43 nM

Question: What about the IC50 (Hs-578T) of the same compound?
Answer: > 100 nM

Question: What about the IC50 (LOX IMVI) of the same compound?
Answer: 0.23 nM

Question: What about the IC50 (M14) of the same compound?
Answer: > 100 nM

Question: What about the IC50 (NCI-H522) of the same compound?
Answer: 6.5 nM

Question: And the IC50 (T47D)?
Answer: > 1000 nM

Question: What about the IC50 (OVCAR-8) of the same compound?
Answer: 0.53 nM

Question: What about the IC50 (SF-539) of the same compound?
Answer: 2.3 nM

Question: What about the IC50 (HCT-116) of the same compound?
Answer: 0.18 nM

Question: And the IC50 [1]?
Answer: 1.8 nM

Question: What about the IC50 (NCI-H226) of the same compound?
Answer: > 100 nM

Question: And the IC50 (HOP-92)?
Answer: 7.5 nM

Question: What about the IC50 (PC-3) of the same compound?
Answer: > 100 nM

Question: And the IC50 (SNB-)?
Answer: > 100 nM

Question: What about the IC50 (IGROV-1) of the same compound?
Answer: > 100 nM

Question: What about the IC50 (MOLT-4) of the same compound?
Answer: 5.2 nM

Question: And the IC50 (A498)?
Answer: > 1000 nM

Question: And the Ki (Dihydrofolate reductase)?
Answer: 0.00035 nM

Question: And the IC50 (SR)?
Answer: 0.42 nM

Question: And the IC50 (K562)?
Answer: 0.3 nM

Question: What about the IC50 (HCT-15) of the same compound?
Answer: 0.6 nM

Question: What about the IC50 (SF-295) of the same compound?
Answer: 0.51 nM

Question: And the IC50 (OVCAR-4)?
Answer: > 100 nM

Question: What does the source list for `Nc1nc(N)c2cc(CNc3ccc(C(=O)NC(CCCNC(=O)c4ccccc4C(=O)O)C(=O)O)cc3)cnc2n1` (stereo not given)?
Answer: IC50 [1]: 1.8 nM; Ki (Dihydrofolate reductase): 0.00041 nM
